Laboratory results reported in publication PMC6034632 (Science translational medicine, 2017).
*1 amine or outer side, *2 acyl side, *3 side chain or, on linkers, in order; H or OH if unused. Where a SMILES comes first, the peptide text is derived from it. Bridges are numbered along the chain shown (N, C = ends). [ ]: non-standard residue; d: D form. The star is where a group is joined. Leu(3R-OH,Nα-propionyl) = CCC(=O)N[C@H](C(=O)*)[C@H](O)C(C)C; X1 = CC(C)[C@@H](O[*:3])[C@H](N[*:1])C(=O)[*:2]; NMeT = CN[C@H](C(=O)O)[C@@H](C)O; dPhLac = O=C(O)[C@H](O)Cc1ccccc1; NMeA = CN[C@@H](C)C(=O)O; NMeDha = C=C(NC)C(=O)O

Key:
[1] = test system: nuclear ERK activity (NK1R, HEK293 cells); experiment: FRET biosensor NucEKAR, SP-induced nuclear ERK activity; type: cell-based, human; settings: for SP stimulation of nuclear ERK: SP 1 nM, HEK293, NucEKAR
Procedure, shortened: (§1)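 HEK293 cells expressed NK1R plus a genetically encoded FRET biosensor targeted to the cytosol, nucleus or plasma membrane (ERK, PKC or cAMP sensors). Ratiometric imaging followed time courses after SP, with the maximal signal set by a positive control. Responses were integrated as area under the curve.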

[2] = test system: cytosolic cAMP (NK1R, HEK293 cells); experiment: FRET biosensor CytoEpac2, SP-induced cytosolic cAMP; type: cell-based, human; settings: SP 1 nM
Procedure, shortened: as §1

[3] = test system: cytosolic PKC activity (NK1R, HEK293 cells); experiment: FRET biosensor CytoCKAR, SP-induced cytosolic PKC activity; type: cell-based, human; settings: SP 1 nM
Procedure, shortened: as §1

[4] = test system: NK1R endocytosis in HEK293 cells; experiment: BRET assay of SP-induced NK1R endocytosis; type: cell-based, human; settings: SP 1 or 10 nM
Procedure, shortened: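 NK1R C-terminally fused to RLUC8 was co-expressed in HEK293 cells with Venus-tagged KRAS (plasma membrane marker) or RAB5A (early endosome marker). Receptor proximity to each compartment was tracked as SP-induced BRET over time. Observations were in triplicate, n ≥ 3 experiments.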

HEK-NK1R cells = experiment: Endocytosis of fluorescent Alexa Fluor 568–SP; type: cell-based, human
[5] = test system: plasma membrane PKC activity (NK1R, HEK293 cells); experiment: FRET biosensor pmCKAR, plasma membrane PKC activity; type: cell-based, human; settings: SP 1 nM
Procedure, shortened: as §1

[6] = test system: contralateral paw withdrawal; settings: mouse, in vivo
[7] = test system: SP and CGRP release from dorsal spinal cord; experiment: Capsaicin-stimulated neuropeptide release from segments of dorsal spinal cord; settings: segments of mouse dorsal spinal cord, n = 6 experiments
[8] = test system: pERK in lamina I/II dorsal horn neurons; experiment: Capsaicin-stimulated ERK phosphorylation in dorsal horn neurons in vivo; settings: rat, intrathecal inhibitor, intraplantar capsaicin
[9] = test system: cytosolic ERK activity (NK1R, HEK293 cells); experiment: FRET biosensor CytoEKAR, SP-induced cytosolic ERK activity; type: cell-based, human; settings: SP 1 nM
Procedure, shortened: as §1

[10] = test system: plasma membrane cAMP (NK1R, HEK293 cells); experiment: FRET biosensor pmEpac2, SP-induced plasma membrane cAMP; type: cell-based, human; settings: SP 1 nM
Procedure, shortened: as §1

[11] = test system: formalin nocifensive response; experiment: Nocifensive behavior after intraplantar formalin; type: in vivo, mouse; settings: mice, intrathecal endocytosis inhibitors
motor behavior = settings: mouse, in vivo
PKCα = settings: cited from earlier work
[12] = test system: NK1R-positive neurons in lamina I of the dorsal horn; experiment: Cell-attached patch clamp recordings of SP-induced firing in spinal cord slices; type: cell-based, rat; settings: for reduction of number of SP-stimulated action potentials: compared to controls; for inhibition of SP-induced firing time of lamina I neurons: slices preincubated with inhibitor, versus vehicle control
Procedure, shortened: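 Cell-attached patch clamp recordings were made from second-order lamina I neurons in rat spinal cord slices. SP was applied at 1 μM for 2 min, then washed out. Slices were exposed to test compound for 60 min, washed, and challenged with SP 60 min later. Firing rate was taken as events per 2 min normalized to the 2-min rate, and duration as time to the last action potential. Six to 7 neurons per group.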

lamina I/IIo neurons = experiment: EPSC induced by primary afferent stimulation; type: cell-based; settings: n = 11 neurons
[13] = test system: HEK293 / HEK-NK1R-GFP cells; experiment: Uptake and trafficking of tripartite probes; type: cell-based, human; settings: effect of dynamin inhibitor
Procedure, shortened: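 HEK293 or HEK-NK1R–GFP cells were incubated with Cy5-labelled cholestanol-conjugated probes, either continuously for 4 hours or as a 30 or 60 min pulse, washed and recovered 4 hours. NK1R-GFP cells received SP to drive receptor endocytosis. Localization to plasma membrane and RAB5A-RFP– or NK1R-GFP–positive endosomes was imaged, with or without dynamin inhibitor.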

[14] = test system: capsaicin-evoked mechanical allodynia; experiment: Capsaicin-evoked mechanical allodynia in rat; type: in vivo; settings: intrathecal
[15] = test system: NK1R-IR endocytosis in spinal neurons; experiment: SP-induced NK1R-IR endocytosis in spinal cord slices; type: cell-based; settings: rat spinal cord slices, SP 1 μM 5 min
[16] = test system: NK1R-IR in lamina I neurons; experiment: NK1R endocytosis in spinal neurons in vivo after intraplantar capsaicin; settings: rat, intraplantar capsaicin alone (vehicle-treated control 80.7 ± 1.6), 10 min
[17] = test system: CFA-induced mechanical hyperalgesia; experiment: CFA-induced mechanical hyperalgesia, von Frey; type: in vivo, mouse; settings: mice, intrathecal 36 hours after intraplantar CFA
Procedure, shortened: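 Mice received intraplantar CFA; 36 hours later test compound was given intrathecally. Mechanical hyperalgesia was read as von Frey filament withdrawal responses of the CFA-injected paw over the following hours. Groups were compared to control by ANOVA with Dunnett's test.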

[18] = Degradation by membranes prepared from spinal cord; type: in vitro ADME, mouse
[19] = test system: capsaicin-induced mechanical allodynia; type: in vivo, mouse; settings: mice, intrathecal injection 3 hours before intraplantar capsaicin
NK1R (HEK-NK1R cells) = NK1R (HEK-NK1R cells) (Homo sapiens, UniProt P25103); experiment: SP-stimulated Ca2+ signaling; type: cell-based; settings: 10 nM antagonist
[20] = rat spinal cord slices, SP 1 μM 2 min

Sequence of NK1R (HEK-NK1R cells) (P25103 whole entry, species assumed): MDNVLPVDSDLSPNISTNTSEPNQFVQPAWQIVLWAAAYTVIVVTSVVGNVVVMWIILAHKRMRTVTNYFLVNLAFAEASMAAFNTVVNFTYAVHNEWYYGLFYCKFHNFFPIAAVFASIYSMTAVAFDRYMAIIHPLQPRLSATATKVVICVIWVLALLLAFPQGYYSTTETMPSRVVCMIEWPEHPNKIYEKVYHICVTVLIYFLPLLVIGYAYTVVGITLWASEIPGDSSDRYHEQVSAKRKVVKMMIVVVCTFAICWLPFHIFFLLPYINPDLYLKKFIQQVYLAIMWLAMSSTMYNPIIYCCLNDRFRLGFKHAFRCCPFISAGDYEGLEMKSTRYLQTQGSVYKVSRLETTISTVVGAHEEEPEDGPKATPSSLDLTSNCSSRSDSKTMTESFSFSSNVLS

Compound: C=C1C(=O)N[C@@H](C)C(=O)N(C)[C@@H](C)C(=O)N[C@@H]([C@H](OC(=O)[C@@H](NC(=O)CC)[C@H](O)C(C)C)C(C)C)C(=O)N(C)[C@@H]([C@@H](C)OC)C(=O)O[C@H](C(C)C)[C@H](NC(C)=O)C(=O)O[C@H](Cc2ccccc2)C(=O)N1C [UBO-QIC] (Ac-[X1][dPhLac][NMeDha]A[NMeA][X1](Leu(3R-OH,Nα-propionyl))[NMeT](Me); ester 1-C)
- SP stimulation of nuclear ERK [1]: prevented SP activation of nuclear ERK
- SP stimulation of cytosolic cAMP [2]: prevented SP generation of cytosolic cAMP
- SP stimulation of cytosolic PKC [3]: prevented activation of cytosolic PKC
- SP-induced NK1R endocytosis [4]: did not affect NK1R endocytosis

Compound: O=C1NC(=NS(=O)(=O)c2cccc3ccccc23)S/C1=C\c1ccc(Br)cc1 [PS2, Pitstop-2]
- endocytosis of fluorescent Alexa Fluor 568–SP (HEK-NK1R cells): inhibited endocytosis
- SP stimulation of nuclear ERK [1]: abolished
- SP stimulation of cytosolic cAMP [2]: abolished
- plasma membrane PKC activity [5]: amplified plasma membrane PKC activity
- withdrawal responses of the contralateral paw [6]: did not affect
- SP stimulation of cytosolic PKC [3]: abolished
- capsaicin-stimulated release of SP or CGRP [7]: did not affect
- SP-induced NK1R endocytosis [4]: inhibited NK1R endocytosis
- capsaicin-stimulated ERK activation in spinal neurons [8]: prevented capsaicin-stimulated ERK activation
- SP activation of cytosolic ERK [9]: did not affect
- SP activation of plasma membrane cAMP [10]: did not affect
- nocifensive response to intraplantar formalin [11]: blunted both the early (noninflammatory) and late (inflammatory) phases
- rotarod latency (motor behavior): did not affect

Compound: CN(C)CCCn1cc(C2=C(c3c[nH]c4ccccc34)C(=O)NC2=O)c2ccccc21 [GF109203X]
- SP stimulation of cytosolic cAMP [2]: prevented SP generation of cytosolic cAMP
- inhibiting PKCα (PKCα): 4 % control
- reduction of number of SP-stimulated action potentials [12]: 61 ± 15%
- inhibition of SP-induced firing time of lamina I neurons [12]: 56.8 ± 8.2%

Compound: O=C(N/N=C/c1cc(O)c(O)cc1O)c1cc2ccccc2cc1O [Dy4, Dyngo-4a]
- endocytosis of fluorescent Alexa Fluor 568–SP (HEK-NK1R cells): inhibited endocytosis
- SP stimulation of nuclear ERK [1]: abolished
- SP stimulation of cytosolic cAMP [2]: abolished
- generation of excitatory postsynaptic currents (EPSCs) (lamina I/IIo neurons): did not affect
- plasma membrane PKC activity [5]: amplified plasma membrane PKC activity
- withdrawal responses of the contralateral paw [6]: did not affect
- uptake of Chol-conjugated tripartite probes [13]: inhibited uptake
- SP stimulation of cytosolic PKC [3]: abolished
- capsaicin-stimulated release of SP or CGRP [7]: did not affect
- SP-induced NK1R endocytosis [4]: inhibited NK1R endocytosis
- capsaicin-evoked mechanical allodynia in rat [14]: inhibited capsaicin-evoked mechanical allodynia
- SP-stimulated NK1R-IR endocytosis in spinal neurons [15]: inhibited NK1R endocytosis
- capsaicin-stimulated ERK activation in spinal neurons [8]: prevented capsaicin-stimulated ERK activation
- SP activation of cytosolic ERK [9]: did not affect
- SP activation of plasma membrane cAMP [10]: did not affect
- nocifensive response to intraplantar formalin [11]: blunted both the early (noninflammatory) and late (inflammatory) phases
- rotarod latency (motor behavior): did not affect
- initial onset of SP-induced firing [12, 20]: did not affect the initial onset
- sustained SP-induced firing (firing rate and firing time) [12, 20]: prevented the sustained response
- SP-induced firing rate (events per 2 min, normalized to rate at 2 min) ([12]; rat spinal cord slices, SP 1 μM 2 min, endocytosis inhibitor): 342.1 ± 120.7 events per 2 min

Compound: N#CC(=C(/N)Sc1ccccc1N)/C(C#N)=C(/N)Sc1ccccc1N [U0126]
- reduction of number of SP-stimulated action potentials [12]: 84 ± 5%
- inhibition of SP-induced firing time of lamina I neurons [12]: 67.5 ± 8.3%

Compound: COc1cc(CNC(=O)CCCC/C=C/C(C)C)ccc1O [capsaicin]
- % NK1R-IR within 0.5 μm of plasma membrane [16]: 42.1 ± 5.6%

Compound: O=C(O)CN(CCOCCOCCN(CC(=O)O)CC(=O)O)CC(=O)O [EGTA]
- SP stimulation of cytosolic cAMP [2]: prevented SP generation of cytosolic cAMP
- SP stimulation of cytosolic PKC [3]: prevented activation of cytosolic PKC

Compound: COc1ccc2c(c1)CC[C@@H]1[C@@H]2CC[C@]2(C)[C@@H](NCCCCCCN3C(=O)C=CC3=O)CC[C@@H]12 [U73122]
- SP stimulation of cytosolic PKC [3]: prevented activation of cytosolic PKC

Compound: CC(C)Oc1cccc(CC(=O)N2CCC[C@@](CC[N+]34CCC(c5ccccc5)(CC3)CC4)(c3ccc(Cl)c(Cl)c3)C2)c1.[Cl-] [SR140,333]
- CFA mechanical hyperalgesia [17]: minor
- SP-induced nuclear ERK (endosomal NK1R) 4 hours after pulse ([1]; pulse-incubated 30 min, washed, SP 4 hours later): unable to effectively inhibit persistent NK1R signaling in endosomes

Compound: substance P [SP]
- degradation by spinal cord membranes [18]: rapidly degraded

Compound: FC(F)(F)c1cc(CO[C@H]2CCCN[C@H]2c2ccccc2)cc(C(F)(F)F)c1 [L-733,060]
- capsaicin-evoked mechanical allodynia [19]: antinociceptive only at 1 hour
- % inhibition against 1 nM SP, Ca2+ signaling (NK1R (HEK-NK1R cells)): 40.8 ± 8.9%
